No end group written: not given here.
Key:
S. aureus MRSA = experiment: MIC, microdilution susceptibility test; type: cell-based, Staphylococcus aureus; settings: strain used in peritonitis model; Mueller–Hinton broth
Outline: (§1)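 Strains were stored at −80 °C and subcultured in LB broth before use. MIC was determined by broth microdilution following NCCLS guidelines in Mueller–Hinton broth with logarithmic-phase bacteria. Values are the mean of at least four independent experiments.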

P. aeruginosa ATCC 27853 = experiment: MIC, microdilution susceptibility test; type: cell-based, Pseudomonas aeruginosa; settings: strain used in peritonitis model; Mueller–Hinton broth
Outline: as §1

mammalian cells = settings: cited from earlier work
Vero76 cells = experiment: Peptide cytotoxicity, neutral red uptake assay; type: cell-based; settings: for Cell survival: 30 min at 37°C, neutral red uptake after 48 h, uninfected cells
Outline: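 Confluent uninfected Vero76 monolayers (MEM, 10% FCS, penicillin/streptomycin) were exposed to test peptide (0.5–50 μM range, in MEM) for 30 min at 37 °C, 5% CO2. Cells were washed and kept 48 h in growth medium, then given 50 μg/ml neutral red for 3 h. They were fixed in formaldehyde/CaCl2, the dye was extracted with acidified ethanol, and A550 was read. Triplicates, two experiments.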

E. coli O18:K1:H7 Bort = experiment: MIC, microdilution susceptibility test; type: cell-based, Escherichia coli; settings: strain used in peritonitis model; Mueller–Hinton broth
Outline: as §1

[1] = system: human herpes simplex virus type 1 (HSV-1); experiment: Virus yield inhibition assay; type: cell-based, HSV-1 in Vero76 cells; settings: mean of two independent experiments in triplicate
Outline: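 Confluent Vero76 monolayers were infected with 10^4 […] HSV-1 together with test peptide in MEM for 30 min at 37 °C, washed with PBS, and incubated 24 h. They were freeze-thawed three times. Ten-fold supernatant dilutions were adsorbed 1 h onto fresh monolayers under a 0.8% carboxymethylcellulose/2% FCS overlay for 3 days. Plaques were stained with crystal violet and counted as % inhibition versus untreated controls. Triplicates, repeated.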

Gram-positive strains = experiment: MIC, microdilution susceptibility test, Gram-positive isolates; type: cell-based; settings: Gram-positive strains (Fig. 1 and Table 2)
Outline: as §1

[2] = system: Gram-negative and -positive clinical isolates; experiment: MIC, microdilution susceptibility test, whole panel of clinical isolates; type: cell-based; settings: 53 bacterial isolates incl. antibiotic-resistant strains
Outline: as §1

[3] = system: A. baumannii and P. aeruginosa; experiment: MIC, microdilution susceptibility test; type: cell-based, Acinetobacter baumanni, Pseudomonas aeruginosa; settings: clinical isolates (Fig. 2)
Outline: as §1

In vivo toxicity, i.v. = experiment: In vivo toxicity, i.v.; parameters: species or system male Balb/c mice; settings: single dose, Litchfield and Wilcoxon
Outline: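 Male Balb/c mice (about 20 g, 4 weeks old) received a single i.v. injection of increasing doses of test peptide in sterile PBS, with vehicle-only controls. Behaviour and survival were monitored for 7 days. LD50 was calculated by the Litchfield–Wilcoxon method.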

Gram-negative species = experiment: MIC, microdilution susceptibility test, Gram-negative isolates; type: cell-based; settings: Gram-negative species (Fig. 2 and Table 2)
Outline: as §1

[4] = 12 mg/kg peptide i.v.; cited from earlier work

GGLRSLGRKILRAWKKYG-NH2 [BMAP-28(1–18)]
MIC (S. aureus MRSA): 4 to 8 µM
MIC (P. aeruginosa ATCC 27853): 2 µM
cytotoxic and haemolytic activities (mammalian cells): virtually devoid
toxicity to Vero cells (Vero76 cells; 5 μM peptide): not toxic
MIC (E. coli O18:K1:H7 Bort): 2 µM

GGLRSLGRKILRAWKKYGPIIVPIIRI-NH2 [BMAP-28]
MIC (S. aureus MRSA): 2 µM
MIC (P. aeruginosa ATCC 27853): 2 µM
Virus yield inhibition ([1]; 0.5 μM peptide): 10%
Virus yield inhibition ([1]; 5 μM peptide): 72%
MIC values (Gram-positive strains): 1 to 8 µM
concentration range toxic to mammalian cells (mammalian cells): above 10 μM
MIC values in most cases [2]: 1 to 8 µM
Cell survival (Vero76 cells; 0.5 μM peptide): 100%
cells taking up the neutral red dye (cytotoxicity) (Vero76 cells; 5 μM peptide): 17%
Cell survival (Vero76 cells; 5 μM peptide): 83%
Cell survival (Vero76 cells; 50 μM peptide): 5%
MIC (E. coli O18:K1:H7 Bort): 2 µM

GGLRSLGRKILRAWKKYGPQATPATRQ-NH2 [mBMAP-28]
MIC (S. aureus MRSA): >32 µM
MIC (P. aeruginosa ATCC 27853): 2 µM
MIC values (Gram-positive strains): > 32 µM
MICs [3]: 0.25 to 1 µM
MIC (E. coli O18:K1:H7 Bort): 2 µM

GRFKRFRKKFKKLFKKLS-NH2 [BMAP-27(1–18)]
MIC (S. aureus MRSA): 4 to 8 µM
MIC (P. aeruginosa ATCC 27853): 2 µM
cytotoxic and haemolytic activities (mammalian cells): virtually devoid
MIC (E. coli O18:K1:H7 Bort): 8 µM

GRFKRFRKKFKKLFKKLSPVIPLLHL-NH2 [BMAP-27]
MIC (S. aureus MRSA): 4 µM
LD50 (In vivo toxicity, i.v.): 10 mg/kg
MIC (P. aeruginosa ATCC 27853): 1 µM
concentration range toxic to mammalian cells (mammalian cells): above 10 μM
MIC values in most cases [2]: 1 to 8 µM
cytotoxicity to Vero cells (Vero76 cells; lowest peptide concentration tested (range 0.5–50 μM)): cytotoxic even at the lowest peptide concentration tested
MIC values (Gram-negative species): 1 to 2 µM
MIC (E. coli O18:K1:H7 Bort): 0.5 µM

ILRAWKKYGPIIVPIIRI-NH2 [BMAP-28(10–27)]
MIC (S. aureus MRSA): 8 µM
MIC (P. aeruginosa ATCC 27853): 8 µM
MIC (E. coli O18:K1:H7 Bort): 2 µM

indolicidin: a bovine cathelicidin peptide (ILPWKWPWWPWRR; ends and bridges not checked; UniProt P33046 131-143, looked up)
toxicity to mice when injected i.v. [4]: all treated animals died

From article PMC7124310 (Peptides, 2003)
